From ChEMBL document CHEMBL2417469, “Synthesis of novel analogs of 2-pyrazoline obtained from [(7-chloroquinolin-4-yl)amino]chalcones and hydrazine as potential antitumor and antimalarial agents” (Eur J Med Chem, 2013)

What was measured:
Format in all cases: functional
[1] = test system: MDA-MB-468; assay: Cytotoxicity against human MDA-MB-468 cells after 48 hrs by SRB assay; settings: MDA-MB-468, 48 h
Summary of the method: (§1)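 NCI 60-cell-line screen. Cells preincubated 24 h at 37 °C, 5% CO2; time-zero plates TCA-fixed. Compounds dissolved in DMSO and tested at five concentrations (100, 10, 1.0, 0.1, 0.01 µM) for 48 h continuous exposure. Adherent cells fixed with cold TCA (10% final), then SRB stained; absorbance at 515 nm. GI50, TGI and LC50 calculated from growth relative to time-zero and untreated controls.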

[2] = test system: BT-549; assay: Cytotoxicity against human BT549 cells after 48 hrs by SRB assay; settings: BT-549, 48 h; summary of the method: as §1
[3] = test system: Hs-578T; assay: Cytotoxicity against human Hs578T cells after 48 hrs by SRB assay; summary of the method: as §1
[4] = test system: MCF7; assay: Cytotoxicity against human MCF7 cells after 48 hrs by SRB assay; settings: MCF7, 48 h; for CC50: read-out: LC50 (the source's name); summary of the method: as §1
[5] = test system: MDA-MB-231; assay: Cytotoxicity against human MDA-MB-231 cells after 48 hrs by SRB assay; settings: MDA-MB-231, 48 h; summary of the method: as §1
[6] = test system: DU-145; assay: Cytotoxicity against human DU145 cells after 48 hrs by SRB assay; settings: DU-145, 48 h; summary of the method: as §1
[7] = test system: UO-31; assay: Cytotoxicity against human UO31 cells after 48 hrs by SRB assay; settings: UO-31, 48 h
Summary of the method: (§2)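 NCI 60-cell screen. Cells grew 24 h (37 °C, 5% CO2) before compound was added. Compounds were in DMSO and diluted in medium with gentamicin, then tested at five levels (100, 10, 1.0, 0.1, 0.01 µM) with 48 h continuous exposure. Adherent cells were fixed with TCA (10% final) and stained with 0.4% SRB, absorbance read at 515 nm. A time-zero plate was included. LC50 is the concentration giving 50% loss of protein relative to time zero.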

[8] = test system: SN12C; assay: Cytotoxicity against human SN12C cells after 48 hrs by SRB assay; summary of the method: as §1
[9] = test system: 786-0; assay: Cytotoxicity against human 786-0 cells after 48 hrs by SRB assay; settings: 786-0, 48 h; summary of the method: as §1
[10] = test system: NCI/ADR-RES; assay: Cytotoxicity against human NCI/ADR-RES cells after 48 hrs by SRB assay; settings: for CC50: read-out: LC50 (the source's name); summary of the method: as §1
[11] = test system: OVCAR-4; assay: Cytotoxicity against human OVCAR4 cells after 48 hrs by SRB assay; settings: OVCAR-4, 48 h; summary of the method: as §1
[12] = test system: OVCAR-3; assay: Cytotoxicity against human OVCAR3 cells after 48 hrs by SRB assay; settings: OVCAR-3, 48 h; summary of the method: as §1
[13] = test system: IGROV-1; assay: Cytotoxicity against human IGROV1 cells after 48 hrs by SRB assay; settings: IGROV-1, 48 h; summary of the method: as §1
[14] = test system: UACC-62; assay: Cytotoxicity against human UACC62 cells after 48 hrs by SRB assay; settings: UACC-62, 48 h; for CC50: read-out: LC50 (the source's name); summary of the method: as §2
[15] = test system: UACC-257; assay: Cytotoxicity against human UACC257 cells after 48 hrs by SRB assay; settings: UACC-257, 48 h; summary of the method: as §2
[16] = test system: SK-MEL-5; assay: Cytotoxicity against human SK-MEL-5 cells after 48 hrs by SRB assay; settings: SK-MEL-5, 48 h; summary of the method: as §1
[17] = test system: SK-MEL-2; assay: Cytotoxicity against human SK-MEL-2 cells after 48 hrs by SRB assay; settings: SK-MEL-2, 48 h; summary of the method: as §1
[18] = test system: MDA-MB-435; assay: Cytotoxicity against human MDA-MB-435 cells after 48 hrs by SRB assay; settings: MDA-MB-435, 48 h; summary of the method: as §1
[19] = test system: M14; assay: Cytotoxicity against human M14 cells after 48 hrs by SRB assay; settings: M14, 48 h; for CC50: read-out: LC50 (the source's name); summary of the method: as §1
[20] = test system: LOX IMVI; assay: Cytotoxicity against human LOXIMVI cells after 48 hrs by SRB assay; summary of the method: as §1
[21] = test system: SNB-75; assay: Cytotoxicity against human SNB75 cells after 48 hrs by SRB assay; settings: SNB-75, 48 h; summary of the method: as §2
[22] = test system: SNB-19; assay: Cytotoxicity against human SNB19 cells after 48 hrs by SRB assay; settings: SNB-19, 48 h; summary of the method: as §2
[23] = test system: SF-268; assay: Cytotoxicity against human SF268 cells after 48 hrs by SRB assay; settings: SF-268, 48 h; summary of the method: as §1
[24] = test system: KM12; assay: Cytotoxicity against human KM12 cells after 48 hrs by SRB assay; settings: KM12, 48 h; summary of the method: as §1
[25] = test system: HCT-15; assay: Cytotoxicity against human HCT15 cells after 48 hrs by SRB assay; settings: HCT-15, 48 h; summary of the method: as §1
[26] = test system: HCC 2998; assay: Cytotoxicity against human HCC2998 cells after 48 hrs by SRB assay; settings: HCC 2998, 48 h; summary of the method: as §1
[27] = test system: NCI-H522; assay: Cytotoxicity against human NCI-H522 cells after 48 hrs by SRB assay; settings: NCI-H522, 48 h; for CC50: read-out: LC50 (the source's name); summary of the method: as §1
[28] = test system: NCI-H460; assay: Cytotoxicity against human NCI-H460 cells after 48 hrs by SRB assay; settings: NCI-H460, 48 h; summary of the method: as §1
[29] = test system: NCI-H226; assay: Cytotoxicity against human NCI-H226 cells after 48 hrs by SRB assay; settings: NCI-H226, 48 h; summary of the method: as §1
[30] = test system: NCI-H23; assay: Cytotoxicity against human NCI-H23 cells after 48 hrs by SRB assay; settings: NCI-H23, 48 h; for CC50: read-out: LC50 (the source's name); summary of the method: as §1
[31] = test system: HOP-92; assay: Cytotoxicity against human HOP92 cells after 48 hrs by SRB assay; settings: HOP-92, 48 h; summary of the method: as §1
[32] = test system: HOP-62; assay: Cytotoxicity against human HOP62 cells after 48 hrs by SRB assay; settings: HOP-62, 48 h; summary of the method: as §1
[33] = Cytotoxicity against human EKVX cells after 48 hrs by SRB assay; summary of the method: as §1
[34] = test system: A549; assay: Cytotoxicity against human A549/ATCC cells after 48 hrs by SRB assay; settings: A549, 48 h; for CC50: read-out: LC50 (the source's name); summary of the method: as §1
[35] = test system: HL-60(TB); assay: Cytotoxicity against human HL-60(TB) cells after 48 hrs by SRB assay; settings: HL-60, 48 h; for CC50: read-out: LC50 (the source's name); summary of the method: as §1

Structure (SMILES): O=CN1N=C(c2cccc(Nc3ccnc4cc(Cl)ccc34)c2)CC1c1ccc(Cl)cc1 (centres undefined)
- GI50 [1]: 420 nM
- LC50 [1]: > 100 µM
- GI50 [2]: 1360 nM
- LC50 (50% net cell kill vs time zero) [2]: > 100 µM
- GI50 [3]: 1970 nM
- LC50 (50% net cell kill) [3]: > 100 µM
- GI50 [4]: 810 nM
- CC50 [4]: > 100 µM
- GI50 [5]: 2120 nM
- LC50 (concentration killing 50% of cells present at time zero) [5]: > 100 µM
- GI50 [6]: 4170 nM
- LC50 (concentration killing 50% of cells) [6]: > 100 µM
- GI50 [7]: 880 nM
- LC50 [7]: > 100 µM
- GI50 [8]: 3860 nM
- LC50 (50% net cell kill relative to time zero) [8]: > 100 µM
- GI50 [9]: 4730 nM
- LC50 [9]: > 100 µM
- GI50 [10]: 760 nM
- CC50 [10]: > 100 µM
- GI50 [11]: 4130 nM
- LC50 [11]: > 100 µM
- GI50 [12]: 1200 nM
- LC50 [12]: > 100 µM
- GI50 [13]: 760 nM
- LC50 (concentration killing 50% of cells relative to time zero) [13]: > 100 µM
- GI50 [14]: 1630 nM
- CC50 [14]: > 100 µM
- LC50 [15]: > 100 µM
- GI50 [16]: 1860 nM
- LC50 (concentration killing 50% of cells present at time zero) [16]: > 100 µM
- GI50 [17]: 2050 nM
- LC50 [17]: > 100 µM
- GI50 [18]: 290 nM
- LC50 [18]: > 100 µM
- GI50 [19]: 1040 nM
- CC50 [19]: > 100 µM
- GI50 [20]: 1560 nM
- LC50 [20]: 50.4 µM
- GI50 [21]: 1580 nM
- LC50 (50% net cell kill) [21]: > 100 µM
- GI50 [22]: 3480 nM
- LC50 [22]: > 100 µM
- GI50 [23]: 4370 nM
- LC50 [23]: > 100 µM
- GI50 [24]: 590 nM
- LC50 (concentration killing 50% of cells) [24]: > 100 µM
- GI50 [25]: 900 nM
- LC50 (concentration killing 50% of cells relative to time zero) [25]: > 100 µM
- GI50 [26]: 3360 nM
- LC50 [26]: > 100 µM
- GI50 [27]: 800 nM
- CC50 [27]: > 100 µM
- GI50 [28]: 790 nM
- LC50 [28]: > 100 µM
- GI50 [29]: > 100 µM
- LC50 (50% lethal concentration) [29]: > 100 µM
- GI50 [30]: 2480 nM
- CC50 [30]: > 100 µM
- GI50 [31]: 650 nM
- LC50 (concentration killing 50% of cells) [31]: > 100 µM
- GI50 [32]: 1910 nM
- LC50 (50% lethal concentration) [32]: > 100 µM
- GI50 [33]: > 100000 nM
- LC50 [33]: > 100 µM
- GI50 [34]: 940 nM
- CC50 [34]: > 100 µM
- GI50 [35]: 1100 nM
- CC50 [35]: 40.2 µM

Structure (SMILES): O=CN1N=C(c2cccc(Nc3ccnc4cc(Cl)ccc34)c2)CC1c1ccccc1 (centres undefined)
- GI50 [1]: 220 nM
- LC50 [1]: > 100 µM
- GI50 [2]: 210 nM
- LC50 (50% net cell kill vs time zero) [2]: 30.9 µM
- GI50 [3]: 290 nM
- LC50 (50% net cell kill) [3]: > 100 µM
- GI50 [4]: 340 nM
- CC50 [4]: > 100 µM
- GI50 [5]: 1150 nM
- LC50 (concentration killing 50% of cells present at time zero) [5]: > 100 µM
- GI50 [6]: 440 nM
- LC50 (concentration killing 50% of cells) [6]: > 100 µM
- GI50 [7]: 410 nM
- LC50 [7]: > 100 µM
- GI50 [8]: 630 nM
- LC50 (50% net cell kill relative to time zero) [8]: > 100 µM
- GI50 [9]: 590 nM
- LC50 [9]: > 100 µM
- GI50 [10]: 290 nM
- CC50 [10]: > 100 µM
- GI50 [11]: 560 nM
- LC50 [11]: > 100 µM
- GI50 [12]: 280 nM
- LC50 [12]: 7.38 µM
- GI50 [13]: 820 nM
- LC50 (concentration killing 50% of cells relative to time zero) [13]: > 100 µM
- GI50 [14]: 530 nM
- CC50 [14]: > 100 µM
- GI50 [15]: 330 nM
- LC50 [15]: > 100 µM
- GI50 [16]: 290 nM
- LC50 (concentration killing 50% of cells present at time zero) [16]: 64.2 µM
- GI50 [17]: 260 nM
- LC50 [17]: > 100 µM
- GI50 [18]: 130 nM
- LC50 [18]: > 100 µM
- GI50 [19]: 330 nM
- CC50 [19]: > 100 µM
- GI50 [20]: 450 nM
- LC50 [20]: 4.23 µM
- GI50 [21]: 220 nM
- LC50 (50% net cell kill) [21]: > 100 µM
- GI50 [22]: 600 nM
- LC50 [22]: > 100 µM
- GI50 [23]: 1040 nM
- LC50 [23]: > 100 µM
- GI50 [24]: 290 nM
- LC50 (concentration killing 50% of cells) [24]: > 100 µM
- GI50 [25]: 520 nM
- LC50 (concentration killing 50% of cells relative to time zero) [25]: > 100 µM
- GI50 [26]: 1220 nM
- LC50 [26]: > 100 µM
- GI50 [27]: 210 nM
- CC50 [27]: > 100 µM
- GI50 [28]: 410 nM
- LC50 [28]: > 100 µM
- GI50 [29]: 6.91 µM
- LC50 (50% lethal concentration) [29]: > 100 µM
- GI50 [30]: 610 nM
- CC50 [30]: > 100 µM
- GI50 [31]: 210 nM
- LC50 (concentration killing 50% of cells) [31]: > 100 µM
- GI50 [32]: 510 nM
- LC50 (50% lethal concentration) [32]: > 100 µM
- GI50 [33]: 950 nM
- LC50 [33]: > 100 µM
- GI50 [34]: 540 nM
- CC50 [34]: > 100 µM
- GI50 [35]: 200 nM
- CC50 [35]: 4.56 µM
